Measured values as given in ChEMBL document CHEMBL1240355 (2010).
Converted amounts (≈) assume the structure as drawn. The source made the active and inactive calls. The rule behind the calls is not given here.

Columns and labels:
Salmonella enteritidis [1] = experiment: Antibacterial activity against wild type Salmonella enteritidis 104 harboring gyrA D87Y mutant gene by CLSI method; assay type: functional, Salmonella enterica subsp. enterica serovar Enteritidis; details: Salmonella enterica
Salmonella enteritidis [2] = experiment: Antibacterial activity against ciprofloxacin-resistant Salmonella enteritidis 104 harboring gyrA D87Y/S83F mutant, soxR R20H mutant and soxS E52K mutant gene by CLSI method; details: Salmonella enterica
Salmonella enteritidis [3] = experiment: Antibacterial activity against ciprofloxacin-susceptible Salmonella enteritidis 1A-revertC2 harboring gyrA D87Y/S83F mutant, parC D79N mutant, soxR R133C/R20H mutant, soxS E52K mutant and marA I111N/H115Q mutant gene after 70 passages by CLSI method; assay type: functional, Salmonella enterica subsp. enterica serovar Enteritidis; details: Salmonella enterica
Salmonella enteritidis [4] = experiment: Antibacterial activity against ciprofloxacin-resistant Salmonella enteritidis 5408 harboring gyrA D87Y mutant, gyrB E466D mutant, parE V461G mutant and ramR G25A mutant gene after 200 passages by CLSI method; assay type: functional, Salmonella enterica subsp. enterica serovar Enteritidis; details: Salmonella enterica
Salmonella enteritidis [5] = experiment: Antibacterial activity against wild type Salmonella enteritidis 5408 harboring gyrA D87Y mutant gene by CLSI method; assay type: functional, Salmonella enterica subsp. enterica serovar Enteritidis; details: Salmonella enterica
Salmonella enteritidis [6] = experiment: Antibacterial activity against ciprofloxacin-susceptibility revert strain of Salmonella enteritidis 104 harboring gyrA D87Y/S83F mutant, parC D79N mutant, soxR E16G/R20H mutant and soxS E52K mutant gene after 20 passages by CLSI method; assay type: functional, Salmonella enterica subsp. enterica serovar Enteritidis; details: Salmonella enterica
Salmonella enteritidis [7] = experiment: Antibacterial activity against Salmonella enteritidis NCTC 13349 by CLSI method; assay type: functional, Salmonella enterica subsp. enterica serovar Enteritidis; details: Salmonella enterica
Salmonella enteritidis [8] = experiment: Antibacterial activity against ciprofloxacin-resistant Salmonella enteritidis 104 harboring gyrA D87Y/S83F mutant, soxR R20H mutant and soxS E52K mutant gene assessed as reduction in swim motility after overnight incubation; assay type: functional, Salmonella enterica subsp. enterica serovar Enteritidis
How it was run: (§1)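 Swim assay: 1 µl of overnight culture spotted centrally on LB with 0.1% gellan gum, dried 1 h at room temperature, incubated overnight at 30°C. Visible spread measured with a ruler (mm). Reduction expressed relative to the parent strain.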

Salmonella enteritidis [9] = experiment: Antibacterial activity against wild type Salmonella enteritidis 104 harboring gyrA D87Y mutant gene assessed as width of bacterial rods by microscopy; assay type: functional, Salmonella enterica subsp. enterica serovar Enteritidis
Salmonella enteritidis [10] = experiment: Antibacterial activity against wild type Salmonella enteritidis 5408 harboring gyrA D87Y mutant gene assessed as length of bacterial rods by microscopy; assay type: functional, Salmonella enterica subsp. enterica serovar Enteritidis
Salmonella enteritidis [11] = experiment: Antibacterial activity against ciprofloxacin-resistant Salmonella enteritidis 104 harboring gyrA D87Y/S83F mutant, soxR R20H mutant and soxS E52K mutant gene assessed as length of bacterial rods by microscopy; assay type: functional, Salmonella enterica subsp. enterica serovar Enteritidis
Salmonella enteritidis [12] = experiment: Antibacterial activity against wild type Salmonella enteritidis 5408 harboring gyrA D87Y mutant gene after 24 hrs by spectrophotometry; assay type: functional, organism-based; details: Salmonella enterica subsp. enterica serovar Enteritidis
How it was run: (§2)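 Growth in TSB: colony from TSA (37°C, 18 h) grown overnight in 10 ml TSB, 1 ml into 100 ml TSB, shaken aerobically at 37°C. Absorbance read hourly for 8 h, then at 24 h, by spectrophotometer.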

Salmonella enteritidis [13] = experiment: Antibacterial activity against ciprofloxacin-resistant Salmonella enteritidis 5408 harboring gyrA D87Y mutant, gyrB E466D mutant, parE V461G mutant and ramR G25A mutant gene assessed as width of bacterial rods by microscopy; assay type: functional, Salmonella enterica subsp. enterica serovar Enteritidis
Salmonella enteritidis [14] = experiment: Antibacterial activity against ciprofloxacin-resistant Salmonella enteritidis 5408 harboring gyrA D87Y mutant, gyrB E466D mutant, parE V461G mutant and ramR G25A mutant gene after 24 hrs by spectrophotometry; assay type: functional, organism-based; details: Salmonella enterica subsp. enterica serovar Enteritidis; how it was run: as §2
Salmonella enteritidis [15] = experiment: Antibacterial activity against ciprofloxacin-resistant Salmonella enteritidis 5408 harboring gyrA D87Y mutant, gyrB E466D mutant, parE V461G mutant and ramR G25A mutant gene assessed as reduction in swarm motility after overnight incubation; assay type: functional, Salmonella enterica subsp. enterica serovar Enteritidis
How it was run: (§3)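 Swarm assay: overnight LB culture pelleted, washed once, concentrated 50-fold. 2 µl spotted on LB with 0.2% gellan gum, incubated overnight at 30°C. Colony spread measured in mm. Reduction expressed relative to the parent strain.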

Salmonella enteritidis [16] = experiment: Antibacterial activity against ciprofloxacin-susceptibility revert strain of Salmonella enteritidis 104 harboring gyrA D87Y/S83F mutant, parC D79N mutant, soxR E16G/R20H mutant and soxS E52K mutant gene assessed as reduction in swim motility after overnight incubation; assay type: functional, Salmonella enterica subsp. enterica serovar Enteritidis; how it was run: as §1
Salmonella enteritidis [17] = experiment: Antibacterial activity against ciprofloxacin-resistant Salmonella enteritidis 5408 harboring gyrA D87Y mutant, gyrB E466D mutant, parE V461G mutant and ramR G25A mutant gene assessed as length of bacterial rods by microscopy; assay type: functional, Salmonella enterica subsp. enterica serovar Enteritidis
Salmonella enteritidis [18] = experiment: Antibacterial activity against ciprofloxacin-resistant Salmonella enteritidis 104 harboring gyrA D87Y/S83F mutant, soxR R20H mutant and soxS E52K mutant gene assessed as reduction in swarm motility after overnight incubation; assay type: functional, Salmonella enterica subsp. enterica serovar Enteritidis; how it was run: as §3
Salmonella enteritidis [19] = experiment: Antibacterial activity against ciprofloxacin-resistant Salmonella enteritidis 104 harboring gyrA D87Y/S83F mutant, soxR R20H mutant and soxS E52K mutant gene after 24 hrs by spectrophotometry; assay type: functional, organism-based; details: Salmonella enterica subsp. enterica serovar Enteritidis; how it was run: as §2
Salmonella enteritidis [20] = experiment: Antibacterial activity against ciprofloxacin-resistant Salmonella enteritidis 5408 harboring gyrA D87Y mutant, gyrB E466D mutant, parE V461G mutant and ramR G25A mutant gene assessed as reduction in swim motility after overnight incubation; assay type: functional, Salmonella enterica subsp. enterica serovar Enteritidis; how it was run: as §1
Salmonella enteritidis [21] = experiment: Antibacterial activity against wild type Salmonella enteritidis 5408 harboring gyrA D87Y mutant gene assessed as width of bacterial rods by microscopy; assay type: functional, Salmonella enterica subsp. enterica serovar Enteritidis
Salmonella enteritidis [22] = experiment: Antibacterial activity against Salmonella enteritidis by CLSI method; details: Salmonella enterica
Salmonella enteritidis [23] = experiment: Antibacterial activity against wild type Salmonella enteritidis 104 harboring gyrA D87Y mutant gene after 24 hrs by spectrophotometry; assay type: functional, organism-based; details: Salmonella enterica subsp. enterica serovar Enteritidis; how it was run: as §2
Salmonella enteritidis [24] = experiment: Antibacterial activity against wild type Salmonella enteritidis 104 harboring gyrA D87Y mutant gene assessed as length of bacterial rods by microscopy; assay type: functional, Salmonella enterica subsp. enterica serovar Enteritidis
Salmonella enteritidis [25] = experiment: Antibacterial activity against ciprofloxacin-susceptibility revert strain of Salmonella enteritidis 104 harboring gyrA D87Y/S83F mutant, parC D79N mutant, soxR E16G/R20H mutant and soxS E52K mutant gene assessed as reduction in swarm motility after overnight incubation; assay type: functional, Salmonella enterica subsp. enterica serovar Enteritidis; how it was run: as §3
Salmonella enteritidis [26] = experiment: Antibacterial activity against ciprofloxacin-resistant Salmonella enteritidis 104 harboring gyrA D87Y/S83F mutant, soxR R20H mutant and soxS E52K mutant gene assessed as width of bacterial rods by microscopy; assay type: functional, Salmonella enterica subsp. enterica serovar Enteritidis
Salmonella enteritidis [27] = experiment: Antibacterial activity against ciprofloxacin-susceptible Salmonella enteritidis 1A-revertC2 harboring gyrA D87Y/S83F mutant, parC D79N mutant, soxR R133C/R20H mutant, soxS E52K mutant and marA I111N/H115Q mutant gene after 70 passages after 24 hrs by spectrophotometry; assay type: functional, organism-based; details: Salmonella enterica subsp. enterica serovar Enteritidis; how it was run: as §2
Salmonella enteritidis [28] = experiment: Antibacterial activity against ciprofloxacin-susceptibility revert strain of Salmonella enteritidis 104 harboring gyrA D87Y/S83F mutant, parC D79N mutant, soxR E16G/R20H mutant and soxS E52K mutant gene after 24 hrs by spectrophotometry; assay type: functional, organism-based; details: Salmonella enterica subsp. enterica serovar Enteritidis; how it was run: as §2

## O=C(N[C@H](CO)[C@H](O)c1ccc([N+](=O)[O-])cc1)C(Cl)Cl [CHLORAMPHENICOL]
Salmonella enteritidis [1]
  MIC: 2 µg/mL (≈ 6.19 µM)
Salmonella enteritidis [2]
  MIC: 128 µg/mL (≈ 396 µM)
Salmonella enteritidis [3]
  MIC: 2 µg/mL (≈ 6.19 µM)
Salmonella enteritidis [4]
  MIC: 16 µg/mL (≈ 49.5 µM)
Salmonella enteritidis [5]
  MIC: 4 µg/mL (≈ 12.4 µM)
Salmonella enteritidis [6]
  MIC: 8 µg/mL (≈ 24.8 µM)

## CCn1cc(C(=O)O)c(=O)c2ccc(C)nc21 [NALIDIXIC ACID]
Salmonella enteritidis [7]
  MIC: 8 µg/mL (≈ 34.4 µM)
Salmonella enteritidis [1]
  MIC: > 256 µg/mL
Salmonella enteritidis [2]
  MIC: > 256 µg/mL
Salmonella enteritidis [3]
  MIC: > 256 µg/mL
Salmonella enteritidis [4]
  MIC: > 256 µg/mL
Salmonella enteritidis [5]
  MIC: > 256 µg/mL
Salmonella enteritidis [6]
  MIC: > 256 µg/mL

## CN(C)[C@@H]1C(O)=C(C(N)=O)C(=O)[C@@]2(O)C(O)=C3C(=O)c4c(O)cccc4[C@@](C)(O)[C@H]3C[C@@H]12 [TETRACYCLINE]
Salmonella enteritidis [1]
  MIC: 1 µg/mL (≈ 2.25 µM)
Salmonella enteritidis [2]
  MIC: 16 µg/mL (≈ 36 µM)
Salmonella enteritidis [3]
  MIC: 0.5 µg/mL (≈ 1.13 µM)
Salmonella enteritidis [4]
  MIC: 2 µg/mL (≈ 4.5 µM)
Salmonella enteritidis [5]
  MIC: 1 µg/mL (≈ 2.25 µM)
Salmonella enteritidis [6]
  MIC: 2 µg/mL (≈ 4.5 µM)

## O=C(O)c1cn(C2CC2)c2cc(N3CCNCC3)c(F)cc2c1=O [CIPROFLOXACIN]
Salmonella enteritidis [8]
  inhibition (INH): 66%
Salmonella enteritidis [9]
  Activity: 0.43 um
Salmonella enteritidis [10]
  Activity: 1.1 um
Salmonella enteritidis [11]
  Activity: 1.16 um
Salmonella enteritidis [12]
  Activity: Active
Salmonella enteritidis [13]
  Activity: 0.51 um
Salmonella enteritidis [14]
  Activity: inactive
Salmonella enteritidis [15]
  inhibition (INH): 46%
Salmonella enteritidis [16]
  inhibition (INH): 90%
Salmonella enteritidis [17]
  Activity: 1 um
Salmonella enteritidis [18]
  inhibition (INH): 36%
Salmonella enteritidis [19]
  Activity: inactive
Salmonella enteritidis [20]
  inhibition (INH): 93%
Salmonella enteritidis [21]
  Activity: 0.46 um
Salmonella enteritidis [22]
  MIC: 0.12 µg/mL (≈ 0.362 µM)
Salmonella enteritidis [23]
  Activity: Active
Salmonella enteritidis [24]
  Activity: 1.02 um
Salmonella enteritidis [25]
  inhibition (INH): 36%
Salmonella enteritidis [26]
  Activity: 0.45 um
Salmonella enteritidis [27]
  Activity: Active
Salmonella enteritidis [28]
  Activity: Active

## CC1(C)S[C@@H]2[C@H](NC(=O)[C@H](N)c3ccccc3)C(=O)N2[C@H]1C(=O)O [AMPICILLIN]
Salmonella enteritidis [1]
  MIC: 1 µg/mL (≈ 2.86 µM)
Salmonella enteritidis [2]
  MIC: 16 µg/mL (≈ 45.8 µM)
Salmonella enteritidis [3]
  MIC: 0.5 µg/mL (≈ 1.43 µM)
Salmonella enteritidis [4]
  MIC: 4 µg/mL (≈ 11.4 µM)
Salmonella enteritidis [5]
  MIC: 1 µg/mL (≈ 2.86 µM)
Salmonella enteritidis [6]
  MIC: 4 µg/mL (≈ 11.4 µM)
